The entries come from a sample that favours hits as a whole.
HCT116 bCat-KO: beta-catenin-lacking colon tumor cell growth suppression; HCT116 beta-catenin knockout viability, CellTiter-Glo, 60 h; hits give low values; viability, % at 10 µM; hit rate 1.5% among 140,000; AID 818;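 active means viability at or under a set limit, the compound median less 4 SD, cut at about 6% in these data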;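 further: 0% = Hyamine 1622 control at 20 µM and 100% = untreated cell control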
H69AR inhibit: growth inhibitors of human H69AR lung tumor cells; H69AR lung tumor viability, ATP luminescence, 72 h; hits give low values; viability, % at 10 µM; hit rate 6% among 85,000;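 active means viability at or below 40%; inactive means viability above 40%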;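 further: multidrug resistant small cell line overexpressing MRP-1 efflux transporter; 100% = mean luminescence of untreated control wells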
HCT116 PTEN-null: PTEN-deleted cell growth suppression. HCT116 PTEN-null viability, CellTiter-Glo, 60 h; hits give low values. viability, % at 10 µM. hit rate 1.2% among 140,000;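 active means viability at or below a set limit, 4 SD under the median of all tested compounds, cut at about 3.7% in these data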;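 further: PTEN knockout HCT116 line with beta catenin targeted HCT116 as companion control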
HUVEC inhibit: human endothelial cell proliferation inhibition | viability, % at 10 µM (by protocol) | HUVEC proliferation, CellTiter-Glo luminescence, 72 h; hits give low values | hit rate 1.1% among 86,000;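 active means viability at or below 30%; inactive means viability above 30%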;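 further: 100% = median luminescence of DMSO-only cell control wells on each plate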
Fibroblast inh: blocks proliferation of human lung fibroblasts; LL 47 human lung fibroblast viability, ATP luminescence; hits give low values; viability, % at 10 µM; hit rate 1.1% among 85,000; AID 719;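 active means viability at or below 50% in the single dose screen; inactive means viability above 50%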;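 further: compound exposure lasted 72 h before the ATP readout; 100% = median luminescence of untreated cell-only wells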
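Test system: LL 47 human lung fibroblasts; Quantity: 1,150 cells/well; Buffer or medium: IMEM plus 15% FBS; Dosing: tenfold compound dosing solution, DMSO at 0.1%; Timing: overnight cell rest, 72 h compound treatment at 37 °C; Detection: ATP-based CellTiter-Glo luminescent readout; Read-out basis: viability percentage against median untreated-cell control; Controls: cell-only wells, no compound.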
Starred values were filed as active, the others as inactive; x = no result given.

SMILES	HCT116 bCat-KO	H69AR inhibit	HCT116 PTEN-null	HUVEC inhibit	Fibroblast inh
CCOC(=O)c1ccc2c(c1)NC(=O)C(N1CCN(c3ccc(OC)cc3)CC1)S2 (configuration not stated)	78	31*	67	68	46*
Cc1ccnc(N2CCC(C(=O)Nc3cccc(C(F)(F)F)c3)CC2)n1	70	90	81	99	106
CCC(CO)[n+]1c(C)cc(/C=C2\Sc3ccccc3N2Cc2ccccc2)cc1C (configuration not stated)	1.4*	x	1.6*	x	x
O=C(Nc1nc2c(s1)CCCC2)C1COc2ccccc2O1 (configuration not stated)	77	87	76	94	96
CCOc1cccc2cc(-c3nnc(NCc4ccco4)s3)c(=O)oc12	82	3.7*	89	20*	53
O=C1NN(c2ccccc2)C(=O)/C1=C\c1cccc(OC(=O)c2cccs2)c1	93	3.8*	89	46	96
CC(C)CCn1nnnc1C(C(C)C)N1CCC(C(N)=O)CC1 (configuration not stated)	91	88	97	90	96
Cc1ccc([N+](=O)[O-])cc1-c1[nH]c(-c2ccc(O)c(O)c2)nc1-c1ccccc1	35	10*	28	52	80
CCOc1cc(-c2nc3ccccn3c2NCC2CCCO2)ccc1O (configuration not stated)	72	28*	72	70	98
COC(=O)c1sccc1-c1ccc(/C=N/OC(=O)c2ccccc2)o1	94	x	96	x	x
O=C(CSCCSCC(=O)c1ccco1)c1ccco1	101	85	104	87	94
O=C(CSc1nc(-c2ccco2)cc(C(F)(F)F)n1)Nc1cccnc1	68	21*	65	69	85
COc1ccc(Cl)cc1S(=O)(=O)n1cnc2ccccc21	92	17*	97	58	80
Cc1cc(C(=O)CSc2n[nH]c(N)n2)c(C)n1-c1ccccc1	65	x	81	x	x
CNc1cccc2c1C(=O)c1ccccc1C2=O	83	x	73	x	x
Cc1c(NS(=O)(=O)c2cccc3nsnc23)c(=O)n(-c2ccccc2)n1C	98	85	98	92	90
C=C(C)CNC(=S)N1CCNC(=O)C1CC(=O)OC (configuration not stated)	97	x	101	x	x
O=C(Oc1ccccc1/C=C\C(=O)c1cc2ccccc2o1)c1cccc(F)c1	5.9*	x	1.3*	x	x
Cc1cc(=O)[nH]c(SCC(=O)Nc2ccc(Br)cc2)c1C#N	87	31*	100	43	93
N#Cc1c(N)oc(-c2ccc3c(c2)OCO3)c1-c1ccc2c(c1)OCO2	39	22*	26	96	99
CCN1CNC(=S)N(Cc2ccccc2)C1	83	x	88	x	x
Cc1ccc2cccc(N=Cc3c(C)[nH]n(-c4ccccc4)c3=O)c2n1	2.8*	x	2.5*	x	x
O=c1c2c3nc4ccccc4nc3n(-c3ccc4c(c3)OCCO4)c2ncn1C1CCCC1	x	21*	x	37	13*
Cc1oc2c(cc(NS(=O)(=O)c3cccs3)c3ccccc32)c1C(=O)OC(C)C	78	73	80	76	91
CCCC1=NN(C(=O)Cc2ccc(OC)cc2)C(O)(C(F)(F)F)C1 (configuration not stated)	90	x	94	x	x
SMILES	HCT116 bCat-KO	H69AR inhibit	HCT116 PTEN-null	HUVEC inhibit	Fibroblast inh
CC(C(=O)Nc1ccc2c(c1)OCO2)N(c1ccc(Cl)cc1)S(C)(=O)=O (configuration not stated)	93	85	101	92	109
Cc1ccc(C(=O)Nc2cc(C)c(OCC(=O)N3CCOCC3)c(C)c2)cc1	100	54	101	100	117
CCOC(=O)c1nnc(-c2ccc(C)cc2)nc1Sc1cccc(Cl)c1	78	33*	80	53	81
Cc1cc(C)nc(-n2nc(C)cc2NC(=O)CNCc2ccccc2)n1	91	48	90	89	95
CSc1cccc(-n2cc(-c3ccc4c(c3)OCO4)[nH]c2=O)c1	21	25*	22	52	70
COc1ccc(Cl)cc1NC(=O)CSc1nnc(CN2CCOCC2)n1-c1ccc(Cl)cc1	46	52	34	75	86
